We go through ten compounds from ChEMBL document CHEMBL1138656, “Design, synthesis, and evaluation of sugar amino acid based inhibitors of protein prenyl transferases PFT and PGGT-1” (J Med Chem, 2004).

Test [1] concerns the target Protein farnesyltransferase (Homo sapiens, UniProt P49354+P49356). As to the kind of experiment: Inhibition of [3H]FPP incorporation by Protein Farnesyltransferase. The test is classed as protein-complex assay. In short, it runs like this:
(§1)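 Cell-free prenyltransferase assay measuring inhibition of enzyme-catalysed incorporation of tritiated prenyl donor: [3H]FPP for PFT, the corresponding tritiated geranylgeranyl donor for PGGT-1. The buffer was Tris, pH 7.4, with dithiothreitol, which removes the cysteine S-tert-butyl group. Each determination used five compound concentrations. The IC50 came from a fitted concentration–inhibition curve and is the mean of three determinations.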

In test [2] the target is Geranylgeranyl transferase type I (Homo sapiens, UniProt P49354+P53609). Description: Inhibition of [3H]GGPP incorporation by Protein Geranylgeranyl transferase type I. The class given is protein-complex assay. In short, it runs like this:
as §1

A value given as a limit tells only on which side of the number the result lay.

With `C=C(N[C@@H](CCSC)C(=O)O)[C@H]1O[C@H](CNC(=O)[C@@H](N)CSSC(C)(C)C)CC[C@@H]1OCc1ccccc1`, the values for the IC50 in test [1] and in test [2] were roughly 1000 µM and 311 µM, respectively.

Turning to `C[S+]([O-])CC[C@H](NC(=O)[C@H]1O[C@@H](CNC(=O)[C@@H](N)CSSC(C)(C)C)CC[C@@H]1OCc1ccccc1)C(=O)O` (some centres undefined), the 50% inhibitory concentration (IC50) (in general, the midpoint of a concentration-inhibition curve) is 2.2 µM in test [1] and greater than 1000 µM in test [2].

In the case of `CSCC[C@H](NC(=O)[C@H]1O[C@H](CNC(=O)[C@@H](N)CSSC(C)(C)C)CC[C@@H]1OCc1ccccc1)C(=O)O`, the half-maximal inhibitory concentration (IC50) is 42 µM in test [1] and 48 µM in test [2].

As for `C=C(N[C@@H](CC(C)C)C(=O)O)[C@H]1O[C@@H](CNC(=O)[C@@H](N)CSSC(C)(C)C)CCC1O` (some centres undefined), the values for the IC50 in test [1] and in test [2] were greater than 1000 µM and 261 µM, respectively.

As for `CC(C)C[C@H](NC(=O)[C@H]1O[C@H](CNC(=O)[C@@H](N)CSSC(C)(C)C)CC[C@@H]1OCc1ccccc1)C(=O)O`, the 50% inhibitory concentration (IC50) worked out at 321 µM in test [1] and 206 µM in test [2].

In the case of `CC(C)C[C@H](NC(=O)[C@H]1O[C@@H](CNC(=O)[C@@H](N)CSSC(C)(C)C)CC[C@@H]1OCc1ccccc1)C(=O)O`, the figures for the IC50 in test [1] and in test [2] were 57 µM and 14 µM, respectively.

Consider `CSCC[C@H](NC(=O)[C@H]1O[C@@H](CNC(=O)[C@@H](N)CSSC(C)(C)C)CC[C@@H]1OCc1ccccc1)C(=O)O`, for which the IC50 in test [1] is 0.25 µM; in test [2], greater than 1000 µM.

Consider `C=C(N[C@@H](CCSC)C(=O)O)[C@H]1O[C@@H](CNC(=O)[C@@H](N)CSSC(C)(C)C)CC[C@@H]1OCc1ccccc1`, for which the 50% inhibitory concentration (IC50) is greater than 1000 µM in test [1] and 500 µM in test [2].

With `C[S+]([O-])CC[C@H](NC(=O)[C@H]1O[C@H](CNC(=O)[C@@H](N)CSSC(C)(C)C)CC[C@@H]1OCc1ccccc1)C(=O)O` (some centres undefined), the half-maximal inhibitory concentration (IC50) in test [1] worked out at 91 µM; in test [2], 521 µM.

In test [1], `CC[C@H](C)[C@H](NC(=O)[C@@H](NC(=O)[C@@H](N)CS)C(C)C)C(=O)N[C@@H](CCSC)C(=O)O` yielded an IC50 of 0.42 µM. This counts as sub-micromolar.
